# From ChEMBL document CHEMBL4480447, “Acrotrione: An Oxidized Xanthene from the Roots of Acronychia pubescens” (J Nat Prod, 2019)
# What was measured:
# Plasmodium falciparum [1] = assay: Antiplasmodial activity against drug-sensitive Plasmodium falciparum 3D7 ring stage forms assessed as inhibition of parasite growth after 72 hrs by DAPI staining-based confocal microscopic analysis; type: functional, organism-based; settings: 3D7, 72 h
# [2] = Selectivity ratio of IC50 for Plasmodium falciparum Dd2 ring stage forms to IC50 for Plasmodium falciparum 3D7 ring stage forms; type: functional
# Summary of the method: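 Sixteen-point dose-response, 40 μM to 0.4 nM final. Fit is four-parameter logistic on percent inhibition normalized to puromycin (5 μM) and 0.4% DMSO. Ratio is Dd2 IC50 over 3D7 IC50.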
# [3] = Cytotoxicity against HEK293 cells assessed as growth inhibition after 72 hrs by resazurin dye-based fluorescence assay relative to control; type: cell-based; set-up: concentration or dose not given beside the values; settings: human, read-out: GI
# Summary of the method: (§1)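 HEK293 cells kept in DMEM with 10% FBS. Exposed to compound for 72 h at 37 °C, 5% CO2; 16-point dose-response, 40 μM to 0.4 nM final, three concentrations per log, from 10 mM DMSO stocks. Medium then replaced with 44 μM resazurin; fluorescence read after 5−6 h (ex/em 530/595 nm). Data normalized to puromycin (5 μM) and 0.4% DMSO controls; IC50 from four-parameter logistic fit.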
# Plasmodium falciparum [4] = assay: Antiplasmodial activity against drug-resistant Plasmodium falciparum Dd2 ring stage forms assessed as inhibition of parasite growth after 72 hrs by DAPI staining-based confocal microscopic analysis; type: functional, organism-based; settings: Dd2, 72 h
# Summary of the method: (§2)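 Compounds from 10 mM DMSO stocks, 16-point dose-response, 40 μM to 0.4 nM final. Incubation 72 h at 37 °C, 90% N2/5% CO2/5% O2. DAPI stain, confocal imaging. Percent inhibition normalized to puromycin 5 μM and 0.4% DMSO controls; IC50 by four-parameter logistic fit.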
# Plasmodium falciparum [5] = assay: Antiplasmodial activity against drug-sensitive Plasmodium falciparum 3D7 ring stage forms assessed as inhibition of parasite growth at 40 uM after 72 hrs by DAPI staining-based confocal microscopic analysis; type: functional; settings: 3D7, 72 h, read-out: GI
# Summary of the method: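 Exposed to compound for 72 h at 37 °C under 90% N2/5% CO2/5% O2. DAPI staining followed by confocal imaging. Percent inhibition normalized to puromycin (5 μM) and 0.4% DMSO controls.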
# Plasmodium falciparum [6] = assay: Antiplasmodial activity against drug-resistant Plasmodium falciparum Dd2 ring stage forms assessed as inhibition of parasite growth at 40 uM after 72 hrs by DAPI staining-based confocal microscopic analysis; type: functional; settings: Dd2, 72 h, read-out: GI; summary of the method: as §2
# HEK293 = assay: Cytotoxicity against HEK293 cells after 72 hrs by resazurin dye-based fluorescence assay; type: cell-based; settings: Homo sapiens, HEK293, 72 h; summary of the method: as §1
# [7] = Selectivity index, ratio of IC50 for HEK293 cells to IC50 for drug-sensitive Plasmodium falciparum 3D7 ring stage forms; type: toxicity; settings: human; read-out: Ratio IC50
Compound,IC50 (Plasmodium falciparum [1]) [nM],Ratio IC50 [2],inhibition at 72 h [3] [%],IC50 (Plasmodium falciparum [4]) [nM],inhibition of growth at 40 µM (Plasmodium falciparum [5]) [%],inhibition of growth at 40 µM (Plasmodium falciparum [6]) [%],IC50 (HEK293) [nM],selectivity ratio [7]
COc1c(CC=C(C)C)c2c(c(O)c1C(C)=O)[C@H](CC(C)C)[C@H]1C(=O)C(C(C)=O)=C3O[C@@H](C(C)(C)O)C[C@@]3(O)[C@@]1(O)O2,2700,1.7,80.7,4700,,,,
COc1c(CC=C(C)C)c(O)cc(O)c1C(C)=O,1800,1.7,79.1,3100,,,,
COc1c(CC=C(C)C)c(O)c(C=O)c(O)c1C(C)=O [ACRONYCULATIN A],,,7.4,,37.5,19.8,,
C[C@H]1[C@@H](O)O[C@@H]2O[C@@]3(C)CC[C@H]4[C@H](C)CC[C@@H]1[C@@]24OO3 [ARTENIMOL],,1.8,41.1,,,,,
C[C@H]1[C@H](OC(=O)CCC(=O)O)O[C@@H]2O[C@@]3(C)CC[C@H]4[C@H](C)CC[C@@H]1[C@@]24OO3 [ARTESUNATE],,,62.5,3.3,,,,
CCN(CC)CCCC(C)Nc1ccnc2cc(Cl)ccc12 (stereo not drawn) [CHLOROQUINE],,,53.2,,,,,
COc1ccc(C[C@H](N)C(=O)N[C@H]2[C@@H](O)[C@H](n3cnc4c(N(C)C)ncnc43)O[C@@H]2CO)cc1 [PUROMYCIN],70.2,1.1,,74.7,,,694,9.9
CCc1nc(N)nc(N)c1-c1ccc(Cl)cc1 [PYRIMETHAMINE],7.7,,52,,,,,
COc1ccc2nc3cc(Cl)ccc3c(Nc3cc(CN4CCCC4)c(O)c(CN4CCCC4)c3)c2n1 [PYRONARIDINE],8.2,1.3,,11,,,1990,246
